Measured values as given in ChEMBL document CHEMBL1139257, “The absolute configuration plays an important role in muscarinic activity of BGT-A and its analogs” (Bioorg Med Chem, 2008).
Calls of active or inactive are those of the source. No cut-off for these calls is given here.

Legend:
Cavia porcellus [1] = species: Cavia porcellus; assay: (§1) Antagonist activity at guinea pig mAChR assessed as inhibition of carbachol-induced iris muscle contraction; format: functional, tissue-based
Method in brief: (§2)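 pA2 values derived by Arunlakshana–Schild analysis of contraction responses; data as means SEM.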

[2] = Displacement of [3H]NMS from mAChR in SD rat submandibulary gland by rapid filtration technique
Method in brief: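 Membranes from male SD rat (220–240 g) submandibulary glands, homogenised in ice-cold 0.32 M sucrose/50 mM Tris pH 7.4, spun at 1000g then 20,000g, at 4 °C. Membranes (0.1 mg protein) incubated at 37 °C with [3H]NMS and increasing compound concentrations in Tris buffer. Filtered through glass fibre, washed three times. Run in duplicate. IC50 by curve fit, Ki by Cheng–Prusoff.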

Oryctolagus cuniculus [3] = species: Oryctolagus cuniculus; assay: Mydriatic effect in rabbit assessed as change in pupil diameter under constant light at 0.02 M after 10 mins; format: functional
Method in brief: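 Rabbits (2.5–3.0 kg, either sex), randomised into groups of five. 0.05 ml agent dropped into left eye, right eye as control reference. Left pupil diameter (mm) read under constant light before and 10 min after dosing. Significance by Student's t-test, P < 0.05.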

Oryctolagus cuniculus [4] = species: Oryctolagus cuniculus; assay: Myotic effect in rabbit assessed as change in pupil diameter under constant light at 0.02 M after 10 mins; format: functional
Method in brief: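 Twenty healthy rabbits (2.5–3.0 kg, either sex) were randomised into four groups of five. Left pupil diameter (mm) was read under constant light before and 10 min after 0.05 ml agent was dropped in; the right eye served as control reference. Significance by Student's t-test, P < 0.05.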

[5] = (§3) Agonist activity at guinea pig mAChR assessed as stimulation of carbachol-induced iris muscle contraction; format: functional, tissue-based, Cavia porcellus
Method in brief: (§4)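 Iris contraction assay: EC50 (agonist concentration giving half-maximal response) and log concentration–response slopes obtained by nonlinear sigmoidal dose–response logistic curve fitting. Data given as means SEM; significance by Student's t-test, P < 0.05.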

[6] = Agonist activity at guinea pig mAChR assessed as stimulation of carbachol-induced iris muscle contraction relative to carbachol; format: functional; settings: Cavia porcellus
[7] = as §1; format: functional, tissue-based, Cavia porcellus; method in brief: as §2
Cavia porcellus [8] = species: Cavia porcellus; assay: as §3; format: functional, tissue-based; method in brief: as §4

**Q.** Which results are given for `CC(=O)O[C@@H]1CC2C[C@H](OC(=O)c3ccc(Cl)cc3)CC1N2C` (some centres undefined)?
**A.** Activity (Cavia porcellus [1]): inactive; Ki [2]: 73 µM; Activity (Oryctolagus cuniculus [3]): 3%

**Q.** For `CC(=O)O[C@@H]1CC2C[C@H](OS(=O)(=O)c3ccccc3)CC1N2C` (some centres undefined), which Activity (Oryctolagus cuniculus [4]) is on record?
**A.** Its Activity is 4.7%.

**Q.** Which pEC50 [5] does the source give for `C[N+](C)(C)CCOC(N)=O.[Cl-]` [CARBACHOL] here?
**A.** Its pEC50 is 6.57.

**Q.** What about the Emax [6] of the same compound?
**A.** The Emax was 100%.

**Q.** With `CC(=O)O[C@H]1CC2C[C@@H](OC(=O)c3ccc([N+](=O)[O-])cc3)CC1N2C` (some centres undefined) as the compound, how does the pA2 [7] read?
**A.** Its pA2 is 6.11.

**Q.** What about the Ki [2] of the same compound?
**A.** The Ki was 3.7 µM.

**Q.** What about the Activity (Oryctolagus cuniculus [3]) of the same compound?
**A.** Its Activity is 35.1%.

**Q.** For `CC(=O)O[C@H]1CC2C[C@@H](OS(=O)(=O)c3ccccc3)CC1N2C` (some centres undefined), which Activity (Oryctolagus cuniculus [4]) is on record?
**A.** Its Activity is 44%.

**Q.** What about the pEC50 [5] of the same compound?
**A.** The pEC50 was 6.06.

**Q.** What about the Activity (Cavia porcellus [8]) of the same compound?
**A.** The Activity was “Dose-dependent effect”.

**Q.** What about the Ki [2] of the same compound?
**A.** The Ki was 0.04 µM.

**Q.** And the Emax [6]?
**A.** The Emax was 87.1%.

**Q.** Which Ki [2] does the source give for `CC(=O)O[C@H]1CC2C[C@@H](OC(=O)c3ccc(Cl)cc3)CC1N2C` (some centres undefined) here?
**A.** The Ki was 9 µM.

**Q.** And the Activity (Oryctolagus cuniculus [3])?
**A.** The Activity was 32.2%.

**Q.** With `CC(=O)O[C@@H]1CC2C[C@H](OC(=O)c3ccc([N+](=O)[O-])cc3)CC1N2C` (some centres undefined) as the compound, how does the Activity (Cavia porcellus [1]) read?
**A.** Its Activity is “inactive”.

**Q.** What about the Ki [2] of the same compound?
**A.** Its Ki is 450 µM.

**Q.** What about the Activity (Oryctolagus cuniculus [3]) of the same compound?
**A.** The Activity was 3.7%.
